Measurements as given in ChEMBL document CHEMBL1255424, “Antistaphylococcal activity of ACHN-490 tested alone and in combination with other agents by time-kill assay” (2010).
Values after ≈ are worked out from the molar mass of the structure shown.

Key:
Assay type in all cases: functional
Staphylococcus aureus [1] = assay: Antibacterial activity against vancomycin-susceptible Staphylococcus aureus after 24 hrs by modified broth macrodilution method
Procedure, shortened: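 MICs determined in recent clinical MRSA isolates by a modified broth macrodilution method per CLSI recommendations, with 24 h incubation. Daptomycin tests used Mueller-Hinton broth supplemented with calcium. Value is the lowest inhibitory drug concentration.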

Staphylococcus aureus [2] = assay: Antibacterial activity against vancomycin-intermediate Staphylococcus aureus after 24 hrs by modified broth macrodilution method
Procedure, shortened: (§1)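 MIC read after 24 h incubation by modified broth macrodilution, validated per CLSI recommendations, against recent clinical MRSA isolates (hospital- and community-acquired, hVISA, VISA, VRSA). Daptomycin tests ran in Mueller-Hinton broth with added calcium.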

Staphylococcus aureus [3] = assay: Antibacterial activity against vancomycin-hetero-intermediate Staphylococcus aureus after 24 hrs by modified broth macrodilution method; procedure, shortened: as §1
Staphylococcus aureus [4] = assay: Antibacterial activity against vancomycin-resistant Staphylococcus aureus after 24 hrs by modified broth macrodilution method; procedure, shortened: as §1
Staphylococcus aureus [5] = assay: Antibacterial activity against vancomycin-resistant Staphylococcus aureus isolate 557 after 24 hrs by modified broth macrodilution method; details: isolate 557, 24 h; procedure, shortened: as §1
Staphylococcus aureus [6] = assay: Antibacterial activity against vancomycin-resistant Staphylococcus aureus isolate 509 after 24 hrs by modified broth macrodilution method; details: isolate 509, 24 h; procedure, shortened: as §1
Staphylococcus aureus [7] = assay: Antibacterial activity against vancomycin-resistant Staphylococcus aureus isolate 1263 after 24 hrs by modified broth macrodilution method; details: isolate 1263, 24 h; procedure, shortened: as §1
Staphylococcus aureus [8] = assay: Antibacterial activity against vancomycin-resistant Staphylococcus aureus isolate 1264 after 24 hrs by modified broth macrodilution method; details: isolate 1264, 24 h; procedure, shortened: as §1
Staphylococcus aureus [9] = assay: Antibacterial activity against vancomycin-hetero-intermediate Staphylococcus aureus isolate 618 after 24 hrs by modified broth macrodilution method; details: isolate 618, 24 h; procedure, shortened: as §1
Staphylococcus aureus [10] = assay: Antibacterial activity against vancomycin-hetero-intermediate Staphylococcus aureus isolate 873 after 24 hrs by modified broth macrodilution method; details: isolate 873, 24 h; procedure, shortened: as §1
Staphylococcus aureus [11] = assay: Antibacterial activity against vancomycin-intermediate Staphylococcus aureus isolate 555 after 24 hrs by modified broth macrodilution method; details: isolate 555, 24 h; procedure, shortened: as §1
Staphylococcus aureus [12] = assay: Antibacterial activity against vancomycin-intermediate Staphylococcus aureus isolate 1287 after 24 hrs by modified broth macrodilution method; details: isolate 1287, 24 h; procedure, shortened: as §1
Staphylococcus aureus [13] = assay: Antibacterial activity against vancomycin-intermediate Staphylococcus aureus isolate 770 after 24 hrs by modified broth macrodilution method; details: isolate 770, 24 h; procedure, shortened: as §1
Staphylococcus aureus [14] = assay: Antibacterial activity against vancomycin-intermediate Staphylococcus aureus isolate 1008 after 24 hrs by modified broth macrodilution method; details: isolate 1008, 24 h; procedure, shortened: as §1
Staphylococcus aureus [15] = assay: Antibacterial activity against vancomycin-intermediate Staphylococcus aureus isolate 1009 after 24 hrs by modified broth macrodilution method; details: isolate 1009, 24 h; procedure, shortened: as §1
Staphylococcus aureus [16] = assay: Antibacterial activity against vancomycin-intermediate Staphylococcus aureus isolate 1010 after 24 hrs by modified broth macrodilution method; details: isolate 1010, 24 h; procedure, shortened: as §1
Staphylococcus aureus [17] = assay: Antibacterial activity against vancomycin-intermediate Staphylococcus aureus isolate 1011 after 24 hrs by modified broth macrodilution method; details: isolate 1011, 24 h; procedure, shortened: as §1
Staphylococcus aureus [18] = assay: Antibacterial activity against vancomycin-intermediate Staphylococcus aureus isolate 1012 after 24 hrs by modified broth macrodilution method; details: isolate 1012, 24 h; procedure, shortened: as §1
Staphylococcus aureus [19] = assay: Antibacterial activity against vancomycin-intermediate Staphylococcus aureus isolate 1013 after 24 hrs by modified broth macrodilution method; details: isolate 1013, 24 h; procedure, shortened: as §1
Staphylococcus aureus [20] = assay: Antibacterial activity against vancomycin-intermediate Staphylococcus aureus isolate 1014 after 24 hrs by modified broth macrodilution method; details: isolate 1014, 24 h; procedure, shortened: as §1
Staphylococcus aureus [21] = assay: Antibacterial activity against vancomycin-intermediate Staphylococcus aureus isolate 1015 after 24 hrs by modified broth macrodilution method; details: isolate 1015, 24 h; procedure, shortened: as §1
Staphylococcus aureus [22] = assay: Antibacterial activity against vancomycin-intermediate Staphylococcus aureus isolate 1016 after 24 hrs by modified broth macrodilution method; details: isolate 1016, 24 h; procedure, shortened: as §1
Staphylococcus aureus [23] = assay: Antibacterial activity against vancomycin-intermediate Staphylococcus aureus isolate 1017 after 24 hrs by modified broth macrodilution method; details: isolate 1017, 24 h; procedure, shortened: as §1
Staphylococcus aureus [24] = assay: Antibacterial activity against vancomycin-intermediate Staphylococcus aureus isolate 511 after 24 hrs by modified broth macrodilution method; details: isolate 511, 24 h; procedure, shortened: as §1
Staphylococcus aureus [25] = assay: Antibacterial activity against vancomycin-intermediate Staphylococcus aureus isolate 1003 after 24 hrs by modified broth macrodilution method; details: isolate 1003, 24 h; procedure, shortened: as §1
Staphylococcus aureus [26] = assay: Antibacterial activity against vancomycin-intermediate Staphylococcus aureus isolate 1004 after 24 hrs by modified broth macrodilution method; details: isolate 1004, 24 h; procedure, shortened: as §1
Staphylococcus aureus [27] = assay: Antibacterial activity against vancomycin-intermediate Staphylococcus aureus isolate 1005 after 24 hrs by modified broth macrodilution method; details: isolate 1005, 24 h; procedure, shortened: as §1
Staphylococcus aureus [28] = assay: Antibacterial activity against vancomycin-intermediate Staphylococcus aureus isolate 1006 after 24 hrs by modified broth macrodilution method; details: isolate 1006, 24 h; procedure, shortened: as §1
Staphylococcus aureus [29] = assay: Antibacterial activity against vancomycin-intermediate Staphylococcus aureus isolate 1984 after 24 hrs by modified broth macrodilution method; details: isolate 1984, 24 h; procedure, shortened: as §1
Staphylococcus aureus [30] = assay: Antibacterial activity against vancomycin-intermediate Staphylococcus aureus isolate 1007 after 24 hrs by modified broth macrodilution method; details: isolate 1007, 24 h; procedure, shortened: as §1
Staphylococcus aureus [31] = assay: Antibacterial activity against methicillin-resistant Staphylococcus aureus isolate 2003 after 24 hrs by modified broth macrodilution method; details: isolate 2003, 24 h; procedure, shortened: as §1
Staphylococcus aureus [32] = assay: Antibacterial activity against hospital-acquired methicillin-resistant Staphylococcus aureus isolate 1743 after 24 hrs by modified broth macrodilution method; details: isolate 1743, 24 h; procedure, shortened: as §1
Staphylococcus aureus [33] = assay: Antibacterial activity against hospital-acquired methicillin-resistant Staphylococcus aureus isolate 1751 after 24 hrs by modified broth macrodilution method; details: isolate 1751, 24 h; procedure, shortened: as §1
Staphylococcus aureus [34] = assay: Antibacterial activity against hospital-acquired methicillin-resistant Staphylococcus aureus isolate 1766 after 24 hrs by modified broth macrodilution method; details: isolate 1766, 24 h; procedure, shortened: as §1
Staphylococcus aureus [35] = assay: Antibacterial activity against hospital-acquired methicillin-resistant Staphylococcus aureus isolate 1776 after 24 hrs by modified broth macrodilution method; details: isolate 1776, 24 h; procedure, shortened: as §1
Staphylococcus aureus [36] = assay: Antibacterial activity against hospital-acquired methicillin-resistant Staphylococcus aureus isolate 1806 after 24 hrs by modified broth macrodilution method; details: isolate 1806, 24 h; procedure, shortened: as §1
Staphylococcus aureus [37] = assay: Antibacterial activity against hospital-acquired methicillin-resistant Staphylococcus aureus isolate 1808 after 24 hrs by modified broth macrodilution method; details: isolate 1808, 24 h; procedure, shortened: as §1
Staphylococcus aureus [38] = assay: Antibacterial activity against hospital-acquired methicillin-resistant Staphylococcus aureus isolate 1838 after 24 hrs by modified broth macrodilution method; details: isolate 1838, 24 h; procedure, shortened: as §1
Staphylococcus aureus [39] = assay: Antibacterial activity against hospital-acquired methicillin-resistant Staphylococcus aureus isolate 1851 after 24 hrs by modified broth macrodilution method; details: isolate 1851, 24 h; procedure, shortened: as §1
Staphylococcus aureus [40] = assay: Antibacterial activity against hospital-acquired methicillin-resistant Staphylococcus aureus isolate 1867 after 24 hrs by modified broth macrodilution method; details: isolate 1867, 24 h; procedure, shortened: as §1
Staphylococcus aureus [41] = assay: Antibacterial activity against community-acquired methicillin-resistant panton-valentine leukocidin-positive Staphylococcus aureus isolate 1468 after 24 hrs by modified broth macrodilution method; details: isolate 1468, 24 h; procedure, shortened: as §1
Staphylococcus aureus [42] = assay: Antibacterial activity against community-acquired methicillin-resistant panton-valentine leukocidin-positive Staphylococcus aureus isolate 1469 after 24 hrs by modified broth macrodilution method; details: isolate 1469, 24 h; procedure, shortened: as §1
Staphylococcus aureus [43] = assay: Antibacterial activity against community-acquired methicillin-resistant panton-valentine leukocidin-positive Staphylococcus aureus isolate 815 after 24 hrs by modified broth macrodilution method; details: isolate 815, 24 h; procedure, shortened: as §1
Staphylococcus aureus [44] = assay: Antibacterial activity against community-acquired methicillin-resistant panton-valentine leukocidin-positive Staphylococcus aureus isolate 950 after 24 hrs by modified broth macrodilution method; details: isolate 950, 24 h; procedure, shortened: as §1
Staphylococcus aureus [45] = assay: Antibacterial activity against community-acquired methicillin-resistant panton-valentine leukocidin-positive Staphylococcus aureus isolate 1471 after 24 hrs by modified broth macrodilution method; details: isolate 1471, 24 h; procedure, shortened: as §1
Staphylococcus aureus [46] = assay: Antibacterial activity against community-acquired methicillin-resistant panton-valentine leukocidin-positive Staphylococcus aureus isolate 1472 after 24 hrs by modified broth macrodilution method; details: isolate 1472, 24 h; procedure, shortened: as §1
Staphylococcus aureus [47] = assay: Antibacterial activity against community-acquired methicillin-resistant panton-valentine leukocidin-positive Staphylococcus aureus isolate 593 after 24 hrs by modified broth macrodilution method; details: isolate 593, 24 h; procedure, shortened: as §1
Staphylococcus aureus [48] = assay: Antibacterial activity against community-acquired methicillin-resistant panton-valentine leukocidin-positive Staphylococcus aureus isolate 693 after 24 hrs by modified broth macrodilution method; details: isolate 693, 24 h; procedure, shortened: as §1
Staphylococcus aureus [49] = assay: Antibacterial activity against community-acquired methicillin-resistant panton-valentine leukocidin-positive Staphylococcus aureus isolate 813 after 24 hrs by modified broth macrodilution method; details: isolate 813, 24 h; procedure, shortened: as §1
Staphylococcus aureus [50] = assay: Antibacterial activity against community-acquired methicillin-resistant panton-valentine leukocidin-negative Staphylococcus aureus isolate 1470 after 24 hrs by modified broth macrodilution method; details: isolate 1470, 24 h; procedure, shortened: as §1
Staphylococcus aureus [51] = assay: Antibacterial activity against vancomycin-resistant Staphylococcus aureus isolate 510 after 24 hrs by modified broth macrodilution method; details: isolate 510, 24 h; procedure, shortened: as §1

Nc1nc(/C(=N/O)C(=O)N[C@@H]2C(=O)N3C(C(=O)O)=C(/C=C4\CCN([C@@H]5CCNC5)C4=O)CS[C@H]23)ns1 [CEFTOBIPROLE]
MIC (Staphylococcus aureus [1]): 0.5 µg/mL (≈ 0.935 µM)
MIC (Staphylococcus aureus [2]): 0.5 µg/mL (≈ 0.935 µM)
MIC (Staphylococcus aureus [3]): 2 µg/mL (≈ 3.74 µM)
MIC (Staphylococcus aureus [4]): 0.5 µg/mL (≈ 0.935 µM)
MIC (Staphylococcus aureus [5]): 1 µg/mL (≈ 1.87 µM)
MIC (Staphylococcus aureus [6]): 2 µg/mL (≈ 3.74 µM)
MIC (Staphylococcus aureus [7]): 2 µg/mL (≈ 3.74 µM)
MIC (Staphylococcus aureus [8]): 0.5 µg/mL (≈ 0.935 µM)
MIC (Staphylococcus aureus [9]): 2 µg/mL (≈ 3.74 µM)
MIC (Staphylococcus aureus [10]): 2 µg/mL (≈ 3.74 µM)
MIC (Staphylococcus aureus [11]): 1 µg/mL (≈ 1.87 µM)
MIC (Staphylococcus aureus [12]): 0.5 µg/mL (≈ 0.935 µM)
MIC (Staphylococcus aureus [13]): 2 µg/mL (≈ 3.74 µM)
MIC (Staphylococcus aureus [14]): 2 µg/mL (≈ 3.74 µM)
MIC (Staphylococcus aureus [15]): 2 µg/mL (≈ 3.74 µM)
MIC (Staphylococcus aureus [16]): 2 µg/mL (≈ 3.74 µM)
MIC (Staphylococcus aureus [17]): 4 µg/mL (≈ 7.48 µM)
MIC (Staphylococcus aureus [18]): 4 µg/mL (≈ 7.48 µM)
MIC (Staphylococcus aureus [19]): 2 µg/mL (≈ 3.74 µM)
MIC (Staphylococcus aureus [20]): 2 µg/mL (≈ 3.74 µM)
MIC (Staphylococcus aureus [21]): 1 µg/mL (≈ 1.87 µM)
MIC (Staphylococcus aureus [22]): 4 µg/mL (≈ 7.48 µM)
MIC (Staphylococcus aureus [23]): 2 µg/mL (≈ 3.74 µM)
MIC (Staphylococcus aureus [24]): 2 µg/mL (≈ 3.74 µM)
MIC (Staphylococcus aureus [25]): 2 µg/mL (≈ 3.74 µM)
MIC (Staphylococcus aureus [26]): 1 µg/mL (≈ 1.87 µM)
MIC (Staphylococcus aureus [27]): 1 µg/mL (≈ 1.87 µM)
MIC (Staphylococcus aureus [28]): 2 µg/mL (≈ 3.74 µM)
MIC (Staphylococcus aureus [29]): 2 µg/mL (≈ 3.74 µM)
MIC (Staphylococcus aureus [30]): 1 µg/mL (≈ 1.87 µM)
MIC (Staphylococcus aureus [31]): 2 µg/mL (≈ 3.74 µM)
MIC (Staphylococcus aureus [32]): 2 µg/mL (≈ 3.74 µM)
MIC (Staphylococcus aureus [33]): 1 µg/mL (≈ 1.87 µM)
MIC (Staphylococcus aureus [34]): 2 µg/mL (≈ 3.74 µM)
MIC (Staphylococcus aureus [35]): 2 µg/mL (≈ 3.74 µM)
MIC (Staphylococcus aureus [36]): 1 µg/mL (≈ 1.87 µM)
MIC (Staphylococcus aureus [37]): 1 µg/mL (≈ 1.87 µM)
MIC (Staphylococcus aureus [38]): 2 µg/mL (≈ 3.74 µM)
MIC (Staphylococcus aureus [39]): 1 µg/mL (≈ 1.87 µM)
MIC (Staphylococcus aureus [40]): 2 µg/mL (≈ 3.74 µM)
MIC (Staphylococcus aureus [41]): 1 µg/mL (≈ 1.87 µM)
MIC (Staphylococcus aureus [42]): 1 µg/mL (≈ 1.87 µM)
MIC (Staphylococcus aureus [43]): 0.5 µg/mL (≈ 0.935 µM)
MIC (Staphylococcus aureus [44]): 1 µg/mL (≈ 1.87 µM)
MIC (Staphylococcus aureus [45]): 1 µg/mL (≈ 1.87 µM)
MIC (Staphylococcus aureus [46]): 1 µg/mL (≈ 1.87 µM)
MIC (Staphylococcus aureus [47]): 1 µg/mL (≈ 1.87 µM)
MIC (Staphylococcus aureus [48]): 1 µg/mL (≈ 1.87 µM)
MIC (Staphylococcus aureus [49]): 1 µg/mL (≈ 1.87 µM)
MIC (Staphylococcus aureus [50]): 2 µg/mL (≈ 3.74 µM)
MIC (Staphylococcus aureus [51]): 1 µg/mL (≈ 1.87 µM)
